Molecular target: Kynurenine 3-monooxygenase (Rattus norvegicus) (UniProt O88867)
Assay: Inhibitory activity against kynurenine 3-hydroxylase at 1 mM concentration
Method in brief: (§1)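 Enzyme source: rat striatal pellet (sucrose homogenate, 10000g), resuspended in 0.14 M KCl, 20 mM phosphate, pH 7. Incubation in 0.1 M phosphate, 4 mM MgCl2, 100 µM L-kynurenine with NADPH; compound 1 mM final in DMSO; 37 °C, 60 min. Stopped with cold perchloric acid. 3-Hydroxykynurenine measured by HPLC with electrochemical detection against a DHBA internal standard; activity expressed as nmol/h/g wet brain.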

Chain of Kynurenine 3-monooxygenase (Rattus norvegicus) (O88867 whole entry, looked up): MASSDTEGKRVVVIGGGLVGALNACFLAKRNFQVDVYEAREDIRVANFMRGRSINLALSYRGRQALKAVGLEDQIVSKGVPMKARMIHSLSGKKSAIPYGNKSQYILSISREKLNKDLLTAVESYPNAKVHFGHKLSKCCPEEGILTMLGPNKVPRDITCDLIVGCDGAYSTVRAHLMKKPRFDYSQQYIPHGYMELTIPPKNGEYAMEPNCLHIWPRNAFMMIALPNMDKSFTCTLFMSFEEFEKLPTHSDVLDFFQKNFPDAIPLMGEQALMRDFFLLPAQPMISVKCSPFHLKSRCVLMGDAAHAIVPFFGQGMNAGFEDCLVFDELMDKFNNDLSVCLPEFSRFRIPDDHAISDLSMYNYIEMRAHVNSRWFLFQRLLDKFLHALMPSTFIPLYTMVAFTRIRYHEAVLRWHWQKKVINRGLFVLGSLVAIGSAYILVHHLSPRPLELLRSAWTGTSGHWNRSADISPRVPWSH

inhibition [%]	Structure (SMILES)
18.9	CCC(=O)N1CCC(c2cc(OC)ccc2N)=N1
22.1	CC(=O)N1CCC(c2ccccc2N)=N1

Molecular target: Kynurenine 3-monooxygenase (Rattus norvegicus) (UniProt O88867)
Assay: Percent kynurenine 3-hydroxylase activity determined by the conversion of L-kynurenine to 3-hydroxykynurenine in rat striatum at 1 mM concentration of compound (value is mean +/- SEM)
Type: tissue-based
Method in brief: as §1

Activity [%]	Structure (SMILES)
105	COc1ccc(N)c(C2=NN(C(=O)C3CCCC3)CC2)c1
86.9	Nc1ccccc1C1=NN(C(=O)C2CC2)CC1
87.4	COc1ccc(N)c(C2=NN(C(=O)C3CCCCC3)CC2)c1
106	Nc1ccc(Cl)cc1C1=NN(C(=O)c2ccccc2)CC1
88.7	CCCC(=O)NC(CC(=O)c1cc(OC)ccc1N)C(=O)O (stereo not drawn)
81.1	CCC(=O)N1CCC(c2cc(OC)ccc2N)=N1
123	COc1ccc(N)c(C2=NN(C(=O)C3CC3)CC2)c1
85.2	CCC(=O)N1CCC(c2ccccc2N)=N1
97.7	CCC(=O)N1CCC(c2cc(Cl)ccc2N)=N1
82.5	Nc1ccccc1C1=NN(C(=O)c2ccccc2)CC1

Second part, the compound before the results:

Structure (SMILES)	Activity [%]
CC(=O)N1CCC(c2cc(Cl)ccc2N)=N1	111
Nc1ccc(Cl)cc1C1=NN(C(=O)C2CC2)CC1	98.1
COc1ccc(N)c(C2=NN(C(C)=O)CC2)c1	98.8
CC(=O)N1CCC(c2ccccc2N)=N1	77.8
COc1ccc(N)c(C2=NN(C(=O)C3CCC3)CC2)c1	96.5
CCCC(=O)N1CCC(c2cc(OC)ccc2N)=N1	96.4
CCCC(=O)N1CCC(c2ccccc2N)=N1	85
CCCC(=O)N1CCC(c2cc(Cl)ccc2N)=N1	97.7
CCCCC(=O)N1CCC(c2cc(OC)ccc2N)=N1	120
COc1ccc(N)c(C(=O)CC(NC(C)=O)C(=O)O)c1 (stereo not drawn)	101

Molecular target: Nitric oxide synthase 1 (Rattus norvegicus) (UniProt P29476)
Assay: Percent inhibition towards rat striatal neuronal nitric oxide synthase (nNOs) at 1 mM concentration (value is mean +/- SEM)
Method in brief: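 Rat striatal crude homogenate (two striata homogenized in Tris buffer with protease inhibitors, pH 7.6; 1000g supernatant). Conversion of L-[3H]-arginine to L-[3H]-citrulline in 25 mM Tris, 30 µM H4-biopterin, 10 µM FAD, 0.1 mM CaCl2, 10 µM L-arginine plus 50 nM tracer. Started with 0.75 mM NADPH; compound 1 mM final in DMSO; 37 °C, 30 min. Citrulline separated on Dowex-50W and counted by scintillation. Blank omits NADPH. Three experiments in triplicate, four rat striata each.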

Chain of Nitric oxide synthase 1 (Rattus norvegicus) (P29476 whole entry): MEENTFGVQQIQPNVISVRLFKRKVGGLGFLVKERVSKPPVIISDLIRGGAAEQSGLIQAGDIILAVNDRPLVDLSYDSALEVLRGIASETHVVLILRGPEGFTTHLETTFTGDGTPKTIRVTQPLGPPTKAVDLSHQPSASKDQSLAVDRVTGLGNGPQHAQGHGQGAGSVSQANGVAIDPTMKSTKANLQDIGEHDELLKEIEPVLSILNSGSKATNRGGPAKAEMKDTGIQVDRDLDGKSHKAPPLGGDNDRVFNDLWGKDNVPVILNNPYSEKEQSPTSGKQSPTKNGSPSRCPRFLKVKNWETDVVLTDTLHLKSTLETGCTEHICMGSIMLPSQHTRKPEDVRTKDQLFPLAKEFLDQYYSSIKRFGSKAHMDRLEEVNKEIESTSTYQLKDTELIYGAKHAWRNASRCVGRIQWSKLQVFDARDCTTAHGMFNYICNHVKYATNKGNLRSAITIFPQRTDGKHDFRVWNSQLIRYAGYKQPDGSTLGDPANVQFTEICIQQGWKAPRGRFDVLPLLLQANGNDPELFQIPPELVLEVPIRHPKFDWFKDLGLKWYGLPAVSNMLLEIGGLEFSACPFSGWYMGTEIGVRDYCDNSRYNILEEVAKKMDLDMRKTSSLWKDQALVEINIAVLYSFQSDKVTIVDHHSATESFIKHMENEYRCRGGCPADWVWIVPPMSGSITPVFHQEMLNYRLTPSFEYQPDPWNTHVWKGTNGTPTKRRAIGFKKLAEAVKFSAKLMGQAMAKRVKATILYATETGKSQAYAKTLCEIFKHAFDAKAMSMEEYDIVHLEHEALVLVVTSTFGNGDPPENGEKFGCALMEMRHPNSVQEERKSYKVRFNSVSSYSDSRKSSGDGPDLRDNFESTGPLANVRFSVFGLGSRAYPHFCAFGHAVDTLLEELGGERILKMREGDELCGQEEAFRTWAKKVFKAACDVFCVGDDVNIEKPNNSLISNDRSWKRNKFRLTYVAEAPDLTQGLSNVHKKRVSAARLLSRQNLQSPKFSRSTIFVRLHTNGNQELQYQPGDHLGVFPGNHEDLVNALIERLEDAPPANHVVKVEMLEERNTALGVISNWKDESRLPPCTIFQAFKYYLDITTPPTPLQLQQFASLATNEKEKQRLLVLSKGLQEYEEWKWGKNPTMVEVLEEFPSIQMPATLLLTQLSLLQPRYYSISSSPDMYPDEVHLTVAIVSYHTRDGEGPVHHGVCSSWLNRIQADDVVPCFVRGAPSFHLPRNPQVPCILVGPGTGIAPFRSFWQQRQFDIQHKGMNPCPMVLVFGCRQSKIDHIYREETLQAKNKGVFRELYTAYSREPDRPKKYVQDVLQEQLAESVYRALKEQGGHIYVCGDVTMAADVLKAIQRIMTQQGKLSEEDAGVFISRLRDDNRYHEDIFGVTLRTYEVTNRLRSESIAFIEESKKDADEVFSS

inhibition [%]	Structure (SMILES)
49.9	COc1ccc(N)c(C2=NN(C(=O)C3CCCC3)CC2)c1
38.8	Nc1ccccc1C1=NN(C(=O)C2CC2)CC1
62.2	COc1ccc(N)c(C2=NN(C(=O)C3CCCCC3)CC2)c1
61.1	Nc1ccc(Cl)cc1C1=NN(C(=O)c2ccccc2)CC1
45	CCCC(=O)NC(CC(=O)c1cc(OC)ccc1N)C(=O)O (stereo not drawn)
53.3	CCC(=O)N1CCC(c2cc(OC)ccc2N)=N1
58.9	COc1ccc(N)c(C2=NN(C(=O)c3ccccc3)CC2)c1
62.2	COc1ccc(N)c(C2=NN(C(=O)C3CC3)CC2)c1
36.5	CCC(=O)N1CCC(c2ccccc2N)=N1
46.1	CCC(=O)N1CCC(c2cc(Cl)ccc2N)=N1
57	Nc1ccccc1C1=NN(C(=O)c2ccccc2)CC1

Further lines, the compound ahead of its results:

Structure (SMILES)	inhibition [%]
CC(=O)N1CCC(c2cc(Cl)ccc2N)=N1	47.6
Nc1ccc(Cl)cc1C1=NN(C(=O)C2CC2)CC1	70.2
COc1ccc(N)c(C2=NN(C(C)=O)CC2)c1	38
CC(=O)N1CCC(c2ccccc2N)=N1	33.7
COc1ccc(N)c(C2=NN(C(=O)C3CCC3)CC2)c1	38.3
CCCC(=O)N1CCC(c2cc(OC)ccc2N)=N1	34.7
CCCC(=O)N1CCC(c2ccccc2N)=N1	52.4
CCCC(=O)N1CCC(c2cc(Cl)ccc2N)=N1	34.4
CCCCC(=O)N1CCC(c2cc(OC)ccc2N)=N1	49.8
COc1ccc(N)c(C(=O)CC(NC(C)=O)C(=O)O)c1 (stereo not drawn)	68.5

Source: ChEMBL document CHEMBL1138807, “4,5-dihydro-1H-pyrazole derivatives with inhibitory nNOS activity in rat brain: synthesis and structure-activity relationships” (J Med Chem, 2004)
